In ChEMBL document CHEMBL3875209, “Synthesis and biological evaluation of cis-restricted triazole/tetrazole mimics of combretastatin-benzothiazole hybrids as tubulin polymerization inhibitors and apoptosis inducers” (Bioorg Med Chem, 2017):
Active and inactive are the calls of the source. The rule behind the calls is not given here.

What was measured:
[1] = Antiproliferative activity against human DU145 cells after 48 hrs by MTT assay; format: functional, cell-based; settings: DU-145, 48 h
Procedure, shortened: (§1)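 MTT assay. Cells seeded in DMEM with 10% FBS and left 24 h at 37 °C in CO2 before compound treatment for 48 h. MTT (5 mg/mL stock) added for 4 h, formazan dissolved in DMSO, absorbance read at 570 nm. IC50 taken as the mean of three independent experiments.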

[2] = Antiproliferative activity against human HeLa cells after 48 hrs by MTT assay; format: functional, cell-based; procedure, shortened: as §1
[3] = Antiproliferative activity against human A549 cells after 48 hrs by MTT assay; format: functional, cell-based; settings: A549, 48 h; procedure, shortened: as §1
[4] = Antiproliferative activity against human HepG2 cells after 48 hrs by MTT assay; format: functional, cell-based; settings: HepG2, 48 h; procedure, shortened: as §1
[5] = Antiproliferative activity against human MCF7 cells after 48 hrs by MTT assay; format: functional, cell-based; settings: MCF7, 48 h; procedure, shortened: as §1
[6] = Cell cycle arrest in human A549 cells assessed as accumulation at G0/G1 phase at 50 nM after 48 hrs by propidium iodide staining based flow cytometry (reference value: 78.5%); format: functional
Procedure, shortened: (§2)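 A549 cells exposed for 48 h at 50 or 100 nM. Cells harvested, washed in PBS, fixed in ice-cold 70% ethanol and stained with propidium iodide. Phase distribution (G0/G1, S, G2/M) measured by flow cytometry against untreated cells.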

[7] = Cell cycle arrest in human A549 cells assessed as accumulation at S phase at 50 nM after 48 hrs by propidium iodide staining based flow cytometry (reference value: 9.4%); format: functional; procedure, shortened: as §2
[8] = Cell cycle arrest in human A549 cells assessed as accumulation at G2/M phase at 50 nM after 48 hrs by propidium iodide staining based flow cytometry (reference value: 12.1%); format: functional; procedure, shortened: as §2
[9] = Cell cycle arrest in human A549 cells assessed as accumulation at G0/G1 phase at 100 nM after 48 hrs by propidium iodide staining based flow cytometry (reference value: 78.5%); format: functional; procedure, shortened: as §2
[10] = Cell cycle arrest in human A549 cells assessed as accumulation at S phase at 100 nM after 48 hrs by propidium iodide staining based flow cytometry (reference value: 9.4%); format: functional; procedure, shortened: as §2
[11] = Cell cycle arrest in human A549 cells assessed as accumulation at G2/M phase at 100 nM after 48 hrs by propidium iodide staining based flow cytometry; format: functional; procedure, shortened: as §2
[12] = Cell cycle arrest in human A549 cells assessed as accumulation at G2/M phase after 48 hrs by propidium iodide staining based flow cytometry; format: functional; procedure, shortened: as §2
Sus scrofa = organism: Sus scrofa; assay: Inhibition of porcine brain tubulin polymerization at 3 uM in presence of GTP by fluorescence assay relative to control
Procedure, shortened: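 Fluorescence-reporter tubulin polymerization kit: PEM buffer with […], compound at 3 µM final, CA-4 as positive control. Fluorescence followed at ex 360/em 420 nm for 1 h at 37 °C. Mean ± SD of two experiments run in triplicate.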

[13] = Inhibition of porcine brain tubulin polymerization in presence of GTP by fluorescence assay; design: species or system Sus scrofa
Procedure, shortened: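 Tubulin polymerization IC50: compounds preincubated with tubulin at 0.5, 1, 2, 3 and 5 µM. Reactions in PEM buffer with […], polymerization followed by reporter fluorescence at ex 360/em 420 nm, with CA-4 as reference.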

A549 [14] = assay: Inhibition of alpha-tubulin polymerization in human A549 cells assessed as disruption of microtubule organization at 50 nM after 48 hrs by FITC/DAPI staining based immunofluorescence microscopic assay; format: cell-based
Procedure, shortened: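 A549 cells on coverslips treated at 50 nM for 48 h. Fixed in 3.5% formaldehyde/PBS, permeabilized with Triton X-100/Tween-20, blocked in 2% BSA. Anti-tubulin primary (1:200, 4 h) and FITC anti-mouse secondary (1:500, 1 h), DAPI mounting, confocal imaging.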

A549 [15] = assay: Inhibition of alpha-tubulin polymerization in human A549 cells assessed as increase in soluble tubulin fraction at 1 uM after 48 hrs by Western blot method; format: cell-based
Procedure, shortened: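 A549 cells (1 × 10⁵/well) treated at 1 µM for 48 h alongside DMSO, CA-4 and paclitaxel controls. Soluble fraction released with warm Pipes-KOH pH 6.8/Triton lysis buffer (3 min, 30 °C); insoluble fraction taken in Laemmli buffer. Both fractions blotted on SDS-10% PAGE with anti-α-tubulin and ECL detection.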

Homo sapiens = organism: Homo sapiens; assay: Inhibition of colchicine binding to tubulin (unknown origin) at 5 to 20 uM after 60 mins by fluorescence assay
Procedure, shortened: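 Tubulin (3 µM) incubated with compound at 5–20 µM, with and without colchicine (3 µM), in 30 mM Tris for 60 min at 37 °C. Fluorescence read at ex 350/em 435 nm. Tris blank and the colchicine-free signal were subtracted, and values normalized to DMSO. CA-4 and vinblastine served as controls.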

A549 [16] = assay: Induction of apoptosis in human A549 cells assessed as nuclei condensation at 50 nM after 48 hrs by Hoechst 33258 staining based fluorescence microscopic analysis; format: functional, cell-based
Procedure, shortened: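 A549 cells (5 × 10⁴/well) allowed to adhere 48 h, then treated at 50 nM for 48 h at 37 °C. Fixed in 4% paraformaldehyde at 4 °C for 10 min and stained with Hoechst 33258 (5 µg/mL) for 30 min at room temperature. Nuclear condensation scored by fluorescence microscopy (ex 350/em 460 nm, 10X).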

A549 [17] = assay: Induction of apoptosis in human A549 cells after 48 hrs by Annexin-V FITC/propidium iodide staining based flow cytometry; format: functional, cell-based
A549 [18] = assay: Induction of apoptosis in human A549 cells assessed as live cells at 100 nM after 48 hrs by Annexin-V FITC/propidium iodide staining based flow cytometry (reference value: 94.2%); format: functional
A549 [19] = assay: Induction of apoptosis in human A549 cells assessed as early apoptotic cells at 100 nM after 48 hrs by Annexin-V FITC/propidium iodide staining based flow cytometry (reference value: 5.2%); format: functional
A549 [20] = assay: Induction of apoptosis in human A549 cells assessed as late apoptotic cells at 100 nM after 48 hrs by Annexin-V FITC/propidium iodide staining based flow cytometry (reference value: 0.6%); format: functional
A549 [21] = assay: Induction of apoptosis in human A549 cells assessed as necrotic cells at 100 nM after 48 hrs by Annexin-V FITC/propidium iodide staining based flow cytometry (reference value: 0.1%); format: functional
A549 [22] = assay: Induction of apoptosis in human A549 cells assessed as live cells at 50 nM after 48 hrs by Annexin-V FITC/propidium iodide staining based flow cytometry (reference value: 94.2%); format: functional
A549 [23] = assay: Induction of apoptosis in human A549 cells assessed as early apoptotic cells at 50 nM after 48 hrs by Annexin-V FITC/propidium iodide staining based flow cytometry (reference value: 5.2%); format: functional
A549 [24] = assay: Induction of apoptosis in human A549 cells assessed as late apoptotic cells at 50 nM after 48 hrs by Annexin-V FITC/propidium iodide staining based flow cytometry (reference value: 0.6%); format: functional
A549 [25] = assay: Induction of apoptosis in human A549 cells assessed as necrotic cells at 50 nM after 48 hrs by Annexin-V FITC/propidium iodide staining based flow cytometry (reference value: 0.1%); format: functional
[26] = Depolarization of mitochondrial membrane potential in human A549 cells after 48 hrs by JC-1 staining based flow cytometry; format: functional, cell-based
A549 [27] = assay: Induction of mitochondrial membrane potential loss in human A549 cells at 100 nM after 48 hrs by JC-1 staining based flow cytometry (reference value: 3.8%); format: functional
A549 [28] = assay: Induction of mitochondrial membrane potential loss in human A549 cells assessed as intact mitochondrial membrane at 100 nM after 48 hrs by JC-1 staining based flow cytometry (reference value: 95.9%); format: functional
A549 [29] = assay: Induction of mitochondrial membrane potential loss in human A549 cells at 50 nM after 48 hrs by JC-1 staining based flow cytometry (reference value: 3.8%); format: functional
A549 [30] = assay: Induction of mitochondrial membrane potential loss in human A549 cells assessed as intact mitochondrial membrane at 50 nM after 48 hrs by JC-1 staining based flow cytometry (reference value: 95.9%); format: functional
A549 [31] = assay: Induction of ROS generation in human A549 cells at 100 nM after 48 hrs by DCFDA staining based flow cytometry (reference value: 4.4%); format: functional
A549 [32] = assay: Induction of ROS generation in human A549 cells at 50 nM after 48 hrs by DCFDA staining based flow cytometry (reference value: 4.4%); format: functional
A549 [33] = assay: Induction of apoptosis in human A549 cells assessed as increase in caspase-3 expression at 50 nM after 48 hrs by Western blot method; format: functional, cell-based
Procedure, shortened: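 Caspase-3 western blot of A549 lysates after 48 h at 50 nM. Proteins extracted in RIPA buffer, 50 µg per lane on 10% SDS-PAGE, transferred to PVDF and blocked with BSA. Primary antibody incubated 24 h, HRP secondary 1 h, chemiluminescent detection, with β-actin as loading control.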

COc1ccc2nc(-c3ccc(-n4cnnc4-c4cc(OC)c(OC)c(OC)c4)c(C)c3)sc2c1
IC50 [1]: 480 nM
IC50 [2]: 160 nM
IC50 [3]: 54 nM
IC50 [4]: 670 nM
IC50 [5]: 1130 nM
Activity [6]: 63.7%
Activity [7]: 10.6%
Activity [8]: 25.9%
Activity [9]: 21.5%
Activity [10]: 17.6%
Activity [11]: 59.5%
Activity [12]: Dose-dependent effect
inhibition (Sus scrofa): 72.9%
IC50 [13]: 1670 nM
inhibition (A549 [14]): Active
inhibition (A549 [15]): Active
inhibition (Homo sapiens): Active
Activity (A549 [16]): Active
Activity (A549 [17]): Dose-dependent effect
Activity (A549 [18]): 66%
Activity (A549 [19]): 23.7%
Activity (A549 [20]): 9.2%
Activity (A549 [21]): 1.1%
Activity (A549 [22]): 77.3%
Activity (A549 [23]): 13.5%
Activity (A549 [24]): 8.1%
Activity (A549 [25]): 1.1%
Activity [26]: Dose-dependent effect
Activity (A549 [27]): 16.9%
Activity (A549 [28]): 80.5%
Activity (A549 [29]): 11%
Activity (A549 [30]): 87.2%
Activity (A549 [31]): 12.3%
Activity (A549 [32]): 6.8%
Activity (A549 [33]): Active

COc1ccc(/C=C\c2cc(OC)c(OC)c(OC)c2)cc1O [COMBRETASTATIN A4]
IC50 [1]: 69 nM
IC50 [2]: 5 nM
IC50 [3]: 58 nM
IC50 [4]: 9 nM
IC50 [5]: 43 nM
Activity [7]: 12.6%
Activity [8]: 31.3%
Activity [9]: 26.1%
Activity [10]: 15.9%
inhibition (Sus scrofa): 73.2%
IC50 [13]: 1600 nM
inhibition (A549 [14]): Active
inhibition (A549 [15]): Active
inhibition (Homo sapiens): Active
Activity (A549 [16]): Active
Activity (A549 [18]): 60.8%
Activity (A549 [19]): 24.2%
Activity (A549 [20]): 13.3%
Activity (A549 [21]): 1.7%
Activity (A549 [27]): 21.8%
Activity (A549 [28]): 74.9%
Activity (A549 [31]): 18%

COc1cc(-c2nncn2-c2ccc(-c3nc4ccc(F)cc4s3)cc2C)cc(OC)c1OC
IC50 [1]: 280 nM
IC50 [2]: 150 nM
IC50 [3]: 48 nM
IC50 [4]: 300 nM
IC50 [5]: 1410 nM
Activity [6]: 60.6%
Activity [7]: 14.7%
Activity [8]: 25.1%
Activity [9]: 19.8%
Activity [10]: 15.4%
Activity [11]: 65.5%
Activity [12]: Dose-dependent effect
inhibition (Sus scrofa): 74.4%
IC50 [13]: 1000 nM
inhibition (A549 [14]): Active
inhibition (A549 [15]): Active
inhibition (Homo sapiens): Active
Activity (A549 [16]): Active
Activity (A549 [17]): Dose-dependent effect
Activity (A549 [18]): 63.9%
Activity (A549 [19]): 27.2%
Activity (A549 [20]): 8.2%
Activity (A549 [21]): 0.7%
Activity (A549 [22]): 78.3%
Activity (A549 [23]): 15.1%
Activity (A549 [24]): 5.8%
Activity (A549 [25]): 0.8%
Activity [26]: Dose-dependent effect
Activity (A549 [27]): 22.2%
Activity (A549 [28]): 74.4%
Activity (A549 [29]): 12.8%
Activity (A549 [30]): 85.2%
Activity (A549 [31]): 20.9%
Activity (A549 [32]): 10.4%
Activity (A549 [33]): Active
